Results: publication PMC6982535 (Science (New York, N.Y.), 2019)

Columns and labels:
[1] = biological target: T1, TRAAK (Homo sapiens, UniProt Q9NYG8); assay: Extended screening of K2P channels with BL-1249: TRAAK; type: cell-based; details: result in words
T1 sequence (Q9NYG8 1-393): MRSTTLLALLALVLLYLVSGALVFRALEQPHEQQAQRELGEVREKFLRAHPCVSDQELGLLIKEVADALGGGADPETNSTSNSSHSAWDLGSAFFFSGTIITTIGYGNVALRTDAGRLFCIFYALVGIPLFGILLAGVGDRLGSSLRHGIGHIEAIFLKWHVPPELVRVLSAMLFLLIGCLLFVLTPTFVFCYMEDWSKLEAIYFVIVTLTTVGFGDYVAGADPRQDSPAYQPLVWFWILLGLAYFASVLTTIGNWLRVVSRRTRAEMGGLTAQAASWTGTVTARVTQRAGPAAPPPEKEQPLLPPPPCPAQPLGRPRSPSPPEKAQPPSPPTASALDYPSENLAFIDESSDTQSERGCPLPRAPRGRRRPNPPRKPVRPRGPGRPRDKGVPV

[2] = biological target: T2, Kir1.1 (Homo sapiens, UniProt P48048); assay: BL-1249 on helix bundle-crossing gated channel Kir1.1; type: cell-based; details: result in words
T2 sequence (P48048 1-391): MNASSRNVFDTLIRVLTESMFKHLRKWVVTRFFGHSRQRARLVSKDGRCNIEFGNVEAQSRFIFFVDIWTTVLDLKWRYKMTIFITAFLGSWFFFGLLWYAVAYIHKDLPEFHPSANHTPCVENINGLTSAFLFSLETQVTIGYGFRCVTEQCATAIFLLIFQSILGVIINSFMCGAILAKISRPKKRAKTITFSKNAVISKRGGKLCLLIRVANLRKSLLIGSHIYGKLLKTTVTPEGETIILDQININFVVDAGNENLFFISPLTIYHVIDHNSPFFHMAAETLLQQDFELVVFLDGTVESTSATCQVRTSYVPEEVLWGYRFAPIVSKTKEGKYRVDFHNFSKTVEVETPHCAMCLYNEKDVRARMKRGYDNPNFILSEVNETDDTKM

[3] = biological target: T3, TREK-2 (Homo sapiens, UniProt P57789); assay: TREK-2 channel currents, BL-1249 dose-response ± TEA or THexA; type: cell-based; details: extended screening; result in words
T3 sequence (P57789 1-538): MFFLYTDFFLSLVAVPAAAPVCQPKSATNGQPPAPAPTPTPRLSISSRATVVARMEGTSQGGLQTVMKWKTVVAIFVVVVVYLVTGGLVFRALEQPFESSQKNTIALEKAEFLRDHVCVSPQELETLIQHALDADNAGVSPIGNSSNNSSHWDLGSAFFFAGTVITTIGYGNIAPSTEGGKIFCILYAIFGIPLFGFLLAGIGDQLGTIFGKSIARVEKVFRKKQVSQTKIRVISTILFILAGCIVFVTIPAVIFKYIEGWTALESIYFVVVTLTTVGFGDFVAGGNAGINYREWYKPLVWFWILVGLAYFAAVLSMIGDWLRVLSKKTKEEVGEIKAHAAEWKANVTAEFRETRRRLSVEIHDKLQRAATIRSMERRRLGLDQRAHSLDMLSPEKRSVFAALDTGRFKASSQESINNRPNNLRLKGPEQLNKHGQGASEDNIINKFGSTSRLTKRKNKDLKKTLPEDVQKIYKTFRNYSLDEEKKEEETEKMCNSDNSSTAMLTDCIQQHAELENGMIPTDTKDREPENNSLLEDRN
Method in brief: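 TREK-2 concentration-response curves for test compound were run with and without intracellular blocker: 100 mM TEA (n ≥ 12) or 5 μM THexA (n ≥ 13). Inhibition of basal current by each blocker was also quantified.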

[4] = biological target: T3, TREK-2; assay: Single channel recordings of TREK-2 expressed in HEK293 cells; type: cell-based; details: TREK-2 in HEK293 cells
[5] = biological target: T4, TALK-1 (Homo sapiens, UniProt Q96T55); assay: Extended screening of K2P channels with BL-1249: TALK-1; type: cell-based; details: result in words
T4 sequence (Q96T55 1-309): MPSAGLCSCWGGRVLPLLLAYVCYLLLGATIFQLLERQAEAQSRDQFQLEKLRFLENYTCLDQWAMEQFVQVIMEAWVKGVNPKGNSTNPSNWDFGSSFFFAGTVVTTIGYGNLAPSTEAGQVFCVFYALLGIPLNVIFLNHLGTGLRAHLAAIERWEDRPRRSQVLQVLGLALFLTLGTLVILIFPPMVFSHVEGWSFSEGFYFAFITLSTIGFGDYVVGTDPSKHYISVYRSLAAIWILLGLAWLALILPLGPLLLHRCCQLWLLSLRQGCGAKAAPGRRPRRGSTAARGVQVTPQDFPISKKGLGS

[6] = biological target: hERG (Homo sapiens, UniProt Q12809); assay: hERG channel currents in inside-out patches; type: cell-based; details: inside-out patches; result in words
[7] = acidic tetrazole ring; no reference given; cited from earlier work
[8] = biological target: T5, TREK-1 L304C (Homo sapiens, UniProt O95069, L304C); assay: Cysteine-modification protection: MTS-TBAO modification of TREK-1 L304C; type: cell-based; details: 10 μM MTS-TBAO; BL-1249 50 μM, ML335 50 μM, 2-APB 1 mM; result in words
T5 sequence (O95069 1-426 L304C): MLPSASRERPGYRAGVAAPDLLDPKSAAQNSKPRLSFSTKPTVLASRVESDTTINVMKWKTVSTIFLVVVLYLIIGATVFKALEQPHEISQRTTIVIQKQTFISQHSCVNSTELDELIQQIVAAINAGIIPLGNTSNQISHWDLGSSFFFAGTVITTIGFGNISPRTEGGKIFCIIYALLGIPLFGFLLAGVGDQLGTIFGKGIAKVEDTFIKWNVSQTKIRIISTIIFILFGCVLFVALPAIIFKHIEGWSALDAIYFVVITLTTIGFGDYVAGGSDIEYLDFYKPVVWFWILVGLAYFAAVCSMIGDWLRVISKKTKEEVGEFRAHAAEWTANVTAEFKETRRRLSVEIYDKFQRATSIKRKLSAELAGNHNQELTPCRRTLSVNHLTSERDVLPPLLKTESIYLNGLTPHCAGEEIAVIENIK

Sequence of hERG (Q12809 whole entry): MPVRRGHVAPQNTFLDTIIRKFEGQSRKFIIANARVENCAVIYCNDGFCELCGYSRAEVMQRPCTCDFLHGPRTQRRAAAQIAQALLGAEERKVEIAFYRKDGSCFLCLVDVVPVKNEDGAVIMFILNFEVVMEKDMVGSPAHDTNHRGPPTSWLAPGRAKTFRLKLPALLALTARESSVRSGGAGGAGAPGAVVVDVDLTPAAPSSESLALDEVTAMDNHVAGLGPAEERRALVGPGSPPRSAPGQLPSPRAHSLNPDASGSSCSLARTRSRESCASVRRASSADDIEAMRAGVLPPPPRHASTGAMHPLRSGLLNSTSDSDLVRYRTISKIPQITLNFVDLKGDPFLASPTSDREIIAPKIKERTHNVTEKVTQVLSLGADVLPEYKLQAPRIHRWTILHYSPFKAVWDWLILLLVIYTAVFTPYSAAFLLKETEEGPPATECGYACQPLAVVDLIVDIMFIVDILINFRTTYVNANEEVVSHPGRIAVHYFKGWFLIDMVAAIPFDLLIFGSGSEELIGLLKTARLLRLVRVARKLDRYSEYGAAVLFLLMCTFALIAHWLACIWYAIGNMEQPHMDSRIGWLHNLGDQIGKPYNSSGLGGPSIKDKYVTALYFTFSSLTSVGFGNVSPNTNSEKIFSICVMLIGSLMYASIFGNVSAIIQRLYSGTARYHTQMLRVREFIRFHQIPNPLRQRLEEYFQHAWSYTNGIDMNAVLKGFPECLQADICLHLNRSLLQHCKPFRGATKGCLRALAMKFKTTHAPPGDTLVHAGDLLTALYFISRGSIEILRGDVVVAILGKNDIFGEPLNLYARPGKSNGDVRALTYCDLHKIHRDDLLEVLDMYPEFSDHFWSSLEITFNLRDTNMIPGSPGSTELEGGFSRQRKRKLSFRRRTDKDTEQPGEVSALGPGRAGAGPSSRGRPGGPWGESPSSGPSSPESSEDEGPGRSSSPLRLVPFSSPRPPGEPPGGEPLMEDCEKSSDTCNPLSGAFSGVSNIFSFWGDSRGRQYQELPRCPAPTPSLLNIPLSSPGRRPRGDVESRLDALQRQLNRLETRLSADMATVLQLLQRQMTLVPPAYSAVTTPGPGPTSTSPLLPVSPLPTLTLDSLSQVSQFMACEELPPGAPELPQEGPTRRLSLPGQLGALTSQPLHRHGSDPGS

activation of TRAAK [1]: potent activation
activation of Kir1.1 [2]: not activated
activation of TREK-2 [3]: potent activation
single channel amplitude, outward ([4]; +100 mV, with BL-1249 (basal 17.7 ± 1.3), n = 7): 21.7 ± 1.4 pA
single channel amplitude, inward ([4]; -100 mV, with BL-1249 (basal -29.3 ± 1.5), n = 7): -34.1 ± 1.9 pA
open probability ([4]; result in words): increase in open probability
activation of TALK-1 [5]: potent activation
time course of irreversible pore blockade by MTS-TBAO [8]: markedly slowed
SMILES: c1ccc(-c2nn[nH]n2)c(Nc2cccc3c2CCCC3)c1 [BL-1249]
opening / activation of hERG channels [6]: equal efficiency in opening
pKa [7]: around 5
